Test results published in ChEMBL document CHEMBL1133122, “Hypocholesterolemic and hypolipidemic activity of some novel morpholine derivatives with antioxidant activity” (J Med Chem, 2000).

Columns and labels:
Assay type in all cases: functional
Rattus norvegicus [1] = assay: Percent decrease in Total cholesterol was determined after intraperitoneal administration of a dose of 56 uM/kg
How it was run: (§1)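 Hyperlipidemia induced in male Fischer-344 rats (230-280 g) by Triton WR 1339 in aqueous solution, 200 mg/kg ip. 1 h later the compound (28 or 56 µmol/kg, in saline) or saline alone was given ip; at 56 µmol/kg, dosing was twice in 24 h. After 24 h, aortic blood was drawn for plasma total cholesterol, LDL and triglycerides, expressed as % decrease. 4-6 rats per group; Student's t-test.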

Rattus norvegicus [2] = assay: Percent decrease in Total Triglycerides was determined after intraperitoneal administration of a dose of 56 uM/kg; how it was run: as §1
Rattus norvegicus [3] = assay: Percent decrease in Total Low density lipoproteins was determined after intraperitoneal administration of a dose of 56 uM/kg; how it was run: as §1
Rattus norvegicus [4] = assay: Percent decrease in Total Triglycerides was determined after intraperitoneal uM/kg; how it was run: as §1
Rattus norvegicus [5] = assay: Percent decrease in Total cholesterol was determined after intraperitoneal uM/kg; how it was run: as §1
Rattus norvegicus [6] = assay: Percent decrease in Total Low density lipoproteins was determined after intraperitoneal uM/kg; how it was run: as §1
Rattus norvegicus [7] = assay: Percent decrease in Total Low density lipoproteins was determined after intraperitoneal administration of a dose of 56 umol/kg; how it was run: as §1
Rattus norvegicus [8] = assay: Percent decrease in Total Low density lipoproteins was determined after intraperitoneal uM/kg; Not significant; how it was run: as §1

Row | SMILES | Decrease (Rattus norvegicus [1]) | Decrease (Rattus norvegicus [2]) | Decrease (Rattus norvegicus [3]) | Decrease (Rattus norvegicus [4]) | Decrease (Rattus norvegicus [5]) | Decrease (Rattus norvegicus [6]) | Decrease (Rattus norvegicus [7]) | Decrease (Rattus norvegicus [8])
1 | CN1CCOC(O)(c2ccc(-c3ccccc3)cc2)C1.Cl (stereo unspecified) | 32% | 42% | 32% |  |  |  |  | 
2 | CN1CC(O)(c2ccc(-c3ccccc3)cc2)OC2CCCCC21 (stereo unspecified) |  |  |  | 49% | 54% | 51% |  | 
3 | OC1(c2ccc(-c3ccccc3)cc2)CN2CCCCC2CO1 (stereo unspecified) |  |  |  | 20% | 22% | 51% |  | 
4 | CCCOC1(c2ccc(-c3ccccc3)cc2)CN(C)C2CCCCC2O1.Cl (stereo unspecified) |  |  |  | 41% | 50% |  | 28% | 
5 | CCOC1(c2ccc(-c3ccccc3)cc2)CN(C)CCO1.Cl (stereo unspecified) | 30% | 39% | 22% |  |  |  |  | 
6 | CCCOC1(c2ccc(-c3ccccc3)cc2)CN2CCCCC2CO1.Cl (stereo unspecified) |  |  |  | 34% | 36% |  |  | 17%
7 | CC(C)(Sc1cc(C(C)(C)C)c(O)c(C(C)(C)C)c1)Sc1cc(C(C)(C)C)c(O)c(C(C)(C)C)c1 [PROBUCOL] | 18% | 11% | 18% |  |  |  |  | 
